Laboratory results published in ChEMBL document CHEMBL1759952, “Synthesis and anticancer activities of some novel 2-(benzo[d]thiazol-2-yl)-8-substituted-2H-pyrazolo[4,3-c]quinolin-3(5H)-ones” (Eur J Med Chem, 2011).
≈ marks a conversion by molar mass, not a printed value.

Key:
[1] = system: SF-295; experiment: Cytotoxicity against human SF295 cells for 72 hrs by MTT assay; type: functional, cell-based; conditions: SF-295, 72 h
Outline: (§1)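 Cells kept in RPMI 1640 with 10% fetal bovine serum, 2 mM glutamine, 100 U/mL penicillin and streptomycin, at 37 °C under 5% CO₂. Compounds were dissolved in DMSO and diluted with water to 1 mg/mL, then incubated with cells for 72 h. Growth was read by MTT, with doxorubicin as positive control. IC₅₀ is the concentration giving 50% growth inhibition, in triplicate.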

[2] = system: MDA-MB-435; experiment: Cytotoxicity against human MDA-MB-435 cells for 72 hrs by MTT assay; type: functional, cell-based; conditions: MDA-MB-435, 72 h; outline: as §1
[3] = system: HCT-8; experiment: Cytotoxicity against human HCT8 cells for 72 hrs by MTT assay; type: functional, cell-based; conditions: HCT-8, 72 h; outline: as §1
[4] = Toxicity against mouse erythrocytes assessed as hemolysis after 30 mins by spectrometric analysis; type: cell-based, Erythrocyte
Outline: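 Used a 2% mouse erythrocyte suspension in 0.85% NaCl with 10 mM CaCl₂. Compounds (DMSO stock diluted in water) were tested across a graded range, 30 min at room temperature, then centrifuged. Released hemoglobin in the supernatant was read at 540 nm. DMSO was the negative control and 1% Triton X-100 the positive control. EC₅₀ = effective concentration.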

[5] = system: HL-60; experiment: Cytotoxicity against human HL60 cells for 72 hrs by MTT assay; type: functional, cell-based; conditions: HL-60, 72 h; outline: as §1

O=c1c2c[nH]c3ccc(F)cc3c-2nn1-c1nc2ccccc2s1
IC50 [1]: > 5 µg/mL | IC50 [2]: > 5 µg/mL | IC50 [3]: > 5 µg/mL | EC50 at 30 min [4]: > 250 µg/mL | IC50 [5]: > 5 µg/mL

Cc1ccc2[nH]cc3c(=O)n(-c4nc5ccccc5s4)nc-3c2c1
IC50 [1]: 4.5 µg/mL (≈ 13.5 µM) | IC50 [2]: 2.3 µg/mL (≈ 6.92 µM) | IC50 [3]: 4.1 µg/mL (≈ 12.3 µM) | EC50 at 30 min [4]: > 250 µg/mL | IC50 [5]: > 5 µg/mL

O=c1c2c[nH]c3ccc(Br)cc3c-2nn1-c1nc2ccccc2s1
IC50 [1]: 4.1 µg/mL (≈ 10.3 µM) | IC50 [2]: 1.6 µg/mL (≈ 4.03 µM) | IC50 [3]: > 5 µg/mL | EC50 at 30 min [4]: > 250 µg/mL | IC50 [5]: 3 µg/mL (≈ 7.55 µM)

COc1ccc2[nH]cc3c(=O)n(-c4nc5ccccc5s4)nc-3c2c1
IC50 [1]: > 5 µg/mL | IC50 [2]: > 5 µg/mL | IC50 [3]: > 5 µg/mL | EC50 at 30 min [4]: > 250 µg/mL | IC50 [5]: > 5 µg/mL

O=c1c2c[nH]c3ccc(Cl)cc3c-2nn1-c1nc2ccccc2s1
IC50 [1]: > 5 µg/mL | IC50 [2]: > 5 µg/mL | IC50 [3]: > 5 µg/mL | EC50 at 30 min [4]: > 250 µg/mL | IC50 [5]: > 5 µg/mL

O=c1c2c[nH]c3ccccc3c-2nn1-c1nc2ccccc2s1
IC50 [1]: > 5 µg/mL | IC50 [2]: > 5 µg/mL | IC50 [3]: > 5 µg/mL | EC50 at 30 min [4]: > 250 µg/mL | IC50 [5]: > 5 µg/mL

O=c1c2c[nH]c3ccc([N+](=O)[O-])cc3c-2nn1-c1nc2ccccc2s1
IC50 [1]: > 5 µg/mL | IC50 [2]: > 5 µg/mL | IC50 [3]: > 5 µg/mL | EC50 at 30 min [4]: > 250 µg/mL | IC50 [5]: > 5 µg/mL

COc1cccc2c1C(=O)c1c(O)c3c(c(O)c1C2=O)C[C@@](O)(C(=O)CO)C[C@@H]3O[C@H]1C[C@H](N)[C@H](O)[C@H](C)O1 [DOXORUBICIN]
IC50 [2]: 0.69 µg/mL (≈ 1.27 µM) | IC50 [3]: 0.06 µg/mL (≈ 0.11 µM) | IC50 [5]: 0.03 µg/mL (≈ 0.0552 µM)
